# Bioassay records (PubChem)
# KCNK9 inh = blocks the human KCNK9 two-pore domain potassium channel. B-score at 10 µM. AID 488922. Q9NPC2. actives 1.2% (n = 310,000). HEK293 KCNK9, FluxOR thallium flux fluorescence; active compounds read low;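 active = ratio B-score over 3 SD below the library mean, with starting fluorescence within 5 SD of its mean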;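 also: negative B-score means less thallium flux so channel inhibition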
# KCNQ1 pot = potentiates or activates the human KCNQ1 potassium channel; AID 2648; CHO-K1 KCNQ1, thallium flux FluxOR fluorescence; active compounds read high; B-score at 10 µM; actives 0.35% (n = 310,000);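 active = fluorescence ratio B-score, a plate-corrected score, at least three library SD, with initial intensity B-score within 5 SD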
# Target sequence (P51787 whole entry, looked up): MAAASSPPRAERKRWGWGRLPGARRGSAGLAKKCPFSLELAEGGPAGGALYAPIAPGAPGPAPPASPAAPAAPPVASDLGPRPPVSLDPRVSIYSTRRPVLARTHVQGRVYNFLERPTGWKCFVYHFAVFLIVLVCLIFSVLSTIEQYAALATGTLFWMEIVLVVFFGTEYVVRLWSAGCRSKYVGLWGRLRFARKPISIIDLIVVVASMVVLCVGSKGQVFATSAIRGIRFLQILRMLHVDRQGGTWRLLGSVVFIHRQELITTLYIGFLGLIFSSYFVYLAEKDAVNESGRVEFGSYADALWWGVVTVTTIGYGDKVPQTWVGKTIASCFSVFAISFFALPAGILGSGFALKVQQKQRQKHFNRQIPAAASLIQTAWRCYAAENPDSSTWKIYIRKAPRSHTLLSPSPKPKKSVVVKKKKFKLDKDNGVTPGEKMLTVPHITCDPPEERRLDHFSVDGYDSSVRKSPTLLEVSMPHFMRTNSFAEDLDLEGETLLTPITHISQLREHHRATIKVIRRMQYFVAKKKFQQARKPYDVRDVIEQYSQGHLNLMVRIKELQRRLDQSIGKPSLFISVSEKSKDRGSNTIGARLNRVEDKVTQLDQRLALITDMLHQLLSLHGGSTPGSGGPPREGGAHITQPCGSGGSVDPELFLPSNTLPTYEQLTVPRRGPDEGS
#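 Assay system: CHO-K1 cells stably expressing KCNQ1; Medium: assay buffer with matched DMSO; Also added: K+/Tl+ depolarizing stimulus; Dosing: single dose; Timing: dye 90 min, compound 20 min, room temperature; Measured by: kinetic FluxOR thallium fluorescence, 10-s 1-Hz baseline, 110-s post-stimulus read; Read-out: peak-minus-minimum fluorescence over initial fluorescence, negative-control normalized, B-scored.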
# KCNK3 block = human KCNK3 channel inhibition, primary screen. O14649. CHO-KCNK3 thallium flux, FluxOR fluorescence; active compounds read low. B-score at 10 µM. actives 0.84% (n = 340,000);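 active = B-score under library mean minus 4 SD, starting fluorescence ratio at most library mean plus 5 SD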;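 also: more negative B-score means stronger inhibition of thallium flux through KCNK3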
# hERG rescue = compounds protecting human hERG from proarrhythmic drug block. AID 1511. CHO-hERG, FluxOR thallium flux, dofetilide IC70 present. activation (rescue from dofetilide block), less the hit threshold, % at 10 µM. actives 0.51% (n = 310,000);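 active = activation above the mean of controls blocked by dofetilide plus 5 SD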;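 also: thallium influx through hERG after potassium depolarization seen as dye fluorescence rise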
# KCNQ1 block = inhibitors of human KCNQ1 potassium channel | P51787 | actives 1.3% (n = 310,000) | CHO-K1 KCNQ1, FluxOR thallium flux fluorescence; active compounds read high | B-score at 10 µM;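 active = compounds whose thallium flux B-score, printed positive for inhibition, exceeds three library SD while starting fluorescence stays within three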;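 also: channel opened by potassium depolarization with thallium stimulus after 20 min compound exposure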
# Kir21 inh = blocks the mouse Kir2.1 inward-rectifier potassium channel; AID 1672; actives 0.85% (n = 310,000); B-score at 10 µM; P35561; HEK293-Kir2.1, FluxOR thallium flux fluorescence; active compounds read low;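 active = fluorescence ratio B-score at or below minus 3 SD of library scores, with starting-brightness B-score within 2 SD, cut at about -4.2 in these data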;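 also: channel flux triggered by added potassium and thallium sulfate stimulus; B-score of peak minus minimum fluorescence over baseline after thallium stimulus; more negative B-score means stronger Kir2.1 block with less thallium influx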
# KCNK9 inh conf = confirmation of human KCNK9 potassium channel inhibitors | inhibition, % at 10 µM | shares compounds with KCNK9 inh | AID 492992 | actives 43% (n = 4,900) | HEK293 KCNK9 cells, FluxOR thallium flux fluorescence;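 active = thallium signal inhibited by more than 5 SD of the compound-free buffer control wells, on both duplicate plates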
# Kir2-1 spec = tests whether KCNK9 modulators also affect mouse Kir2.1; Kir2.1 cells, FluxOR thallium flux fluorescence; inhibition, % at 10 µM; shares compounds with KCNK9 inh; actives 4% (n = 4,900);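 active = thallium signal drop more than 5 SD beyond the mean of the no-compound control wells, seen in both duplicate plates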;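 also: signal is fluorescence rise after thallium addition divided by baseline fluorescence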
# KCNK9 uninduced = non-induced cell nonspecific activity of KCNK9 modulators | inhibition, % at 10 µM | non-induced KCNK9-HEK293, FluxOR thallium flux | shares compounds with KCNK9 inh | actives 40% (n = 4,900);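 active = thallium signal drop beyond 5 SD of the untreated control mean, on both duplicate plates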
# A number is an active result; - = inactive; . = no result given. An excerpt weighted towards active compounds, which were near 3.7% of everything screened.
SMILES,KCNK9 inh,KCNQ1 pot,KCNK3 block,hERG rescue,KCNQ1 block,Kir21 inh,KCNK9 inh conf,Kir2-1 spec,KCNK9 uninduced
CC(C)=CCSc1nnc([C@@H](NC(=O)OC(C)(C)C)C(C)C)o1,-,-,-,-,-,-,.,.,.
COc1cccc(CN2CCN(C(=O)c3cc(-c4ccncc4)nc4ccc(C)cc34)CC2)c1,-,-,-,-,-,-,.,.,.
CCOC(=O)C1=C(CC)Nc2ccccc2N=C1NC(=O)c1oc2ccccc2c1C,-11.1,-,-,-,-,-,35.0%,-,27.0%
N#C/C(=C\c1ccc(Sc2ccc(Cl)cc2)o1)c1nc2ccccc2[nH]1,.,.,-,.,.,.,.,.,.
Cc1cc(C)nc(SCc2csc(-c3ccccc3)n2)n1,-11,-,-,-,-,-,53%,-,35%
CCCNC(=O)c1c(CSc2ccc(Cl)cc2)noc1C(=O)NCc1ccccc1,-,-,-,-,-,-,-,-,-
CCOC(=O)c1c(C)[nH]c(N=Nc2cccc(OC)c2)c1C,-12,-,-,-,-,-,62%,-,-
CCOc1ccc(C2=C(C=Nc3c(C)n(C)n(-c4ccccc4)c3=O)C(c3ccc(F)cc3)c3ccccc3O2)cc1 (stereo not drawn),-,-,-,-,-,-,-,-,-
O=C(NCCC1CCCCN1S(=O)(=O)c1cccs1)C(=O)NCc1ccccc1 (stereo not drawn),-,-,-,-,-,-,.,.,.
COc1ccc(CNC(=O)CN(c2cc(C)cc(C)c2)S(=O)(=O)c2c(C)noc2C)cc1,-8.61,-,-,-,-,-,-,-,-
Cc1cc(S(=O)(=O)N2CCCCCC2)c(Cl)cc1Cl,-,-,-,-,-,-,-,-,-
O=S(=O)(c1ccc(F)cc1)N1CCN(CCc2ccccc2)CC1,-,-,-,-,-,-,-,-,-
O=C(NCC1CCCO1)c1cc2c([nH]c3ccccc32)c(-c2cccc(Cl)c2)n1 (stereo not drawn),-11,-,-,-,12,-,-,-,-
Cc1cccc(-n2nc(C(=O)Nc3ccccc3)n3c(=O)cc(-c4ccccc4)nc23)c1,-,-,-,-,-,-,-,-,-
O=C(CN1C(=O)S/C(=C\c2cccc(Cl)c2)C1=O)NCCCn1ccnc1,-,-,-,-,-,-,-,-,-
CN(C)c1cccc(C(=O)OCC(=O)Nc2ccccc2-c2ccccc2)c1,-,-,-,-,-,-,.,.,.
Cc1ccsc1C(=O)Nc1ccc(OCc2ccccc2)cc1,-,-,-,-,-,-,.,.,.
O=C(Nc1cccc(Cl)c1N1CCCC1)c1ccc(Br)o1,-9.34,-,-,-,-,-,27.5%,-,32.0%
Cc1oc(-c2cccs2)nc1CN1CCC(c2ccccc2)CC1,-,-,-,-,-,-,-,-,-
Cc1ccc(NC(=O)CSCC(=O)N(C)CC(=O)Nc2ccccc2C(F)(F)F)cc1,.,.,-,.,.,.,.,.,.
Cc1cc(C(=O)CCC(=O)N2CCN(c3ccccc3F)CC2)c(C)s1,-,-,-,-,-,-,-,-,-
COc1ccc2c(c1)C=C(CN1CCC(CO)(CCc3ccccc3)CC1)CO2,-,-,-,-,-,-,.,.,.
CCCN(CCC)c1nc(N(CCC)CCC)[nH]c(=O)n1,-,-,-,-,-,-,.,.,.
Cc1ccc2c(c1)N(CCCC(=O)NCCC1=CCCCC1)C(=O)CO2,-,-,-,-,-,-,-,-,-
Cc1nn(-c2cccc(Cl)c2)c(Cl)c1/C=N/NC(=O)c1cccs1,-10.5,-,-,-,-,-,60.0%,-,31.0%
SMILES,KCNK9 inh,KCNQ1 pot,KCNK3 block,hERG rescue,KCNQ1 block,Kir21 inh,KCNK9 inh conf,Kir2-1 spec,KCNK9 uninduced
COc1ccc(CCNc2oc(Cc3cccc4ccccc34)nc2C#N)cc1OC,-8.2,-,-,-,-,-,40%,37%,27%
O=C(O)c1ccccc1OCCN1CCCC1=O,-,-,-,-,-,-,.,.,.
COC(=O)C1CN(C(=O)COc2ccc(Cl)cc2C)c2ccccc2O1 (stereo not drawn),-,-,-,-,-,-,.,.,.
COC(=O)CC1C(=O)NCCN1C(=O)Nc1ccccc1 (stereo not drawn),-,-,-,-,-,-,.,.,.
CCN(CC)S(=O)(=O)c1ccc(N2CCOCC2)c(NC(=O)c2ccc3ccccc3c2)c1,-9.9,-,-,-,-,-,-,-,28%
CCNCC(=O)N1c2ccccc2CCc2ccc(NC(=O)OC(C)C)cc21,-13,-,-,-,-,-,66%,-,-
CCN(CC)c1ccc(-c2nn3c(-c4ccccc4OC)nnc3s2)cc1,-14.4,-,-,-,-,-,43.0%,-,-
O=C(c1ccccc1)c1nc2ccccc2n(CCCn2c(=O)c(C(=O)c3ccccc3)nc3ccccc32)c1=O,-,-,-,-,-,-,-,-,-
Clc1cccc(CN2CCc3c([nH]c4ccccc34)C2)c1,-,-,-,-,-,-,.,.,.
COc1ccccc1-c1nnc(SC/C(O)=C(\C#N)c2nc3ccccc3[nH]2)n1C1CCCCC1,-12,-,-,-,-,-,72%,-,-
CC(=O)c1ccc(OC(=O)CCN2c3ccccc3Sc3ccccc32)cc1,-12,-,-,-,-,-,74%,-,28%
Cn1ccnc1C(OC(=O)c1ccccc1)C(F)(F)F (stereo not drawn),-,-,-,-,-,-,.,.,.
C=C(C)C1CC=C(C)/C(=N/NC(=O)c2ccoc2C)C1 (stereo not drawn),-,-,-,-,-,-,.,.,.
O=C(CCC(=O)N1CCCC1)Nc1nnc(C2CCCCC2)s1,-,-,-,-,-,-,.,.,.
CCc1nc(N2CCCCC2)c2oc3ccccc3c2n1,-,-,-,-,-,-,.,.,.
Cc1nn(C(C)C)c(C)c1CN1CCCC(C(=O)c2cccc(OC(C)C)c2)C1 (stereo not drawn),-,-,-,-,-,-,-,-,-
CCOC(=O)C1=C(CS(=O)(=O)c2ccc(F)cc2)NC(=O)NC1c1cc(OC)c(O)c(OC)c1 (stereo not drawn),-,-,-,-,-,-,.,.,.
C=C1CCC2C(C)(C)[C@H](O)CC[C@@]2(C)[C@@H]1COc1cc(=O)oc2ccccc12 (stereo partly drawn),-13.4,-,-,-,-,-,59.5%,-,25.5%
